CAL PDZ FP-1 – human CAL PDZ-peptide interaction inhibition | purified CAL PDZ, TMR-peptide fluorescence polarization, 1 h | Q9HD26 | actives 0.02% (n = 330,000) | AID 504414 | inhibition, % at 20 µM;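 active means highest replicate inhibition of at least 40%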;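 further: plate controls were DMSO neutral control wells for no effect and unlabeled competitor peptide control wells for full effect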
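material = purified tagged CAL PDZ domain construct (CerCALP) | compound dosing = 20 µM, one dose | times = 1 h at RT | measured by = fluorescence polarization from S- and P-plane intensities, G-factor corrected | read-out = inhibition from polarization loss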
CAL PDZ FP-2 – inhibitors of human CAL PDZ peptide binding; inhibition, % at 24.9 µM; AID 602252; actives 0.92% (n = 300,000); Q9HD26; purified CAL PDZ, TMR-peptide fluorescence polarization, 1 h;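 active means mean inhibition of at least 30% with at least half of replicates also reaching 30%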;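 further: 0% = DMSO neutral control and 100% = excess unlabeled competitor peptide PRC23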
PKA-R1A activ – PKA-R1A complex activation | PKA-R1A dissociation, Cy5-IP20 fluorescence polarization; scaled: DMSO 0%, 113 µM cGMP 100% | activation, % at 11.4 µM | actives 0.083% (n = 340,000);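 active means percent activation above the mean of all tested compounds plus 3 SD, cut at about 19% in these data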;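 further: higher means more PKAc released from R1A so a rise in polarization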
NTR1 agonist – agonists of human neurotensin receptor NTR1; P30989; NTR1-U2OS beta-arrestin-GFP spot imaging, agonist mode; activation, % at 20 µM; actives 0.17% (n = 330,000); AID 493036;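 active means activation at or above 40% of the spot to cytoplasm intensity ratio, with at least 20 cells analyzed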;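 further: 0% = DMSO without peptide and 100% = 100 nM NTR1 peptide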
Target sequence (P30989 whole entry, looked up): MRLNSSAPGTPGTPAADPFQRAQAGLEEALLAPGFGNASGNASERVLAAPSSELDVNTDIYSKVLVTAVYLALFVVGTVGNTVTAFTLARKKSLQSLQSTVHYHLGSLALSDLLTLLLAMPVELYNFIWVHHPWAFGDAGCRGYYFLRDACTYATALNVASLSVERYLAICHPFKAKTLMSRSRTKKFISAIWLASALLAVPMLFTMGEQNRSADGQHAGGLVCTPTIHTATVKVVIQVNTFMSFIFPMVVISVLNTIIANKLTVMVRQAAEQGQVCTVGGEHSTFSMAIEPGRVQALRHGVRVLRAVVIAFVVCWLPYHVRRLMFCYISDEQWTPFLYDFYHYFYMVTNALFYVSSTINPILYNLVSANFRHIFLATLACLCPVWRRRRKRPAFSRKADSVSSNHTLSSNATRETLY
dFosB act – enhances mouse delta FosB homodimer DNA binding. P13346. purified delta FosB, TAMRA-CDK5 oligo fluorescence polarization; percent of positive-control signal above neutral wells. activation, % at 25 µM. actives 0.99% (n = 340,000). AID 493131;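 active means mean activation above about 17%, with every replicate also reaching it, limit read from the data, passing the limit was not always enough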
PKA-R2B activ – activators of human PKA-R2B complex. P22694+P31323. PKA-R2B holoenzyme dissociation, Cy5-IP20 fluorescence polarization; R2B truncated from residue 108, S112A mutant; 0% DMSO only, 100% 113 µM cGMP. activation, % at 11.4 µM. actives 0.079% (n = 340,000). AID 504700;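 active means activation above a cutoff set at the mean over all compounds plus 3 SD, cut at about 18% in these data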;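 further: higher means more holoenzyme dissociation and a rise in polarization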
Active calls of the source: *; nt = no result given. Sampled rows, rich in hits. Any-hit rate of the full collection: about 2%.

SMILES	CAL PDZ FP-1	CAL PDZ FP-2	PKA-R1A activ	NTR1 agonist	dFosB act	PKA-R2B activ
C/C(=N/NC(=O)Cc1cc(=O)[nH][nH]1)c1ccc([N+](=O)[O-])cc1	-2	36*	-3	0	-6	1
O=C(COc1ccccc1[N+](=O)[O-])NCC1COc2ccccc2O1 (centres undefined)	0	30*	-7	2	-12	-3
CC(C)(C)OC(=O)NCc1ccc(CNC(=O)c2nc[nH]c2C(=O)NCc2ccccc2)cc1	0	0	-2	9	5	-4
N#CCCN(C(=O)COC(=O)COc1ccccc1Cc1ccccc1)c1ccccc1	0	44*	1	6	-15	-8
CCOc1cc(N2CCOCC2)c(OCC)cc1NC(=O)CN1C(=O)NC(CC)(c2ccc(F)cc2)C1=O (centres undefined)	0	-1	7	nt	-4	-4
Cc1ccc(S(=O)(=O)N2CCOCC2)cc1NC(=O)CSc1nnc(NC2CC2)s1	-2	0	3	-1	-2	-11
CCOc1ccc(NC(=O)CCN2CCN(S(=O)(=O)c3ccc(F)cc3)CC2)cc1	0	74*	-4	0	-10	4
Cc1ccccc1OCc1nc2ccccc2[nH]1	-1	41*	-2	0	-6	-8
O=C1CCCC(=O)C1=Cc1c[nH]c2ccccc12	-1	70*	-6	2	4	-3
O=C(NC(=S)Nc1cccc(Cl)c1N1CCCCC1)c1cccs1	nt	-2	-1	35	-9	0
Cc1ccc(NC(=O)c2ncn(CCCN(CCCn3cnc(C(=O)Nc4ccc(C)c(C)c4)n3)Cc3ccc4[nH]ccc4c3)n2)cc1C	-1	-3	1	nt	77*	-11
Cc1c(NC(=O)COc2ccccc2Cl)c(=O)n(-c2ccccc2)n1C	-1	41*	2	-2	2	-10
COC(=O)c1cn(NC(=O)Cc2c(F)cccc2Cl)c(=O)c2ccccc12	0	-5	7	-1	-8	2
CCCn1c(SCC(=O)Nc2cc(Cl)ccc2Cl)n[nH]c1=O	-1	52*	-9	4	-9	5
C#CCOCCOCCOCCNc1nc(N2CCN(C(=O)Cn3cc(CCO)nn3)CC2)nc(N2CCN(C(=O)Cn3cc(CCCCN)nn3)CC2)n1	-1	1	-2	nt	-1	12
COc1cc2c(cc1OC)C(C)=NCC2	1	0	-6	-2	9	-2
O=C(c1ccccc1)C(CCc1ccccn1)CCc1ccccn1	24	47*	-4	nt	-3	-1
C=C(C)C(=O)N1CCN(C(=O)C(=C)C)c2ccccc21	1	0	3	nt	-17	-2
Cc1cc2c(c(CO)c1CCO)C(=O)[C@@H](C)[C@@H]2O	-2	-8	-1	0	7	0
COc1ccccc1/C=C/C(=O)NC(=S)Nc1ccccn1	-2	-10	-2	1	-17	4
O=C(NCc1cccc(Cl)c1)C1CCCN(c2ncnc3c2nc2n3CCCCC2)C1 (centres undefined)	-1	2	-1	4	-9	5
CC(C)[Si]1(C(C)C)OCC2OC(n3cnc4c(N)ncnc43)C(N)C2O[Si](C(C)C)(C(C)C)O1 (centres undefined)	-1	-3	9	nt	-2	-9
COc1ccc(S(=O)(=O)N2CCCC(C(=O)NCc3ccc4c(c3)OCO4)C2)cc1 (centres undefined)	-1	4	-11	1	-7	-12
COc1ccccc1CN1CN(S(=O)(=O)c2ccccc2)c2nc3ccccc3nc21	-2	-6	-12	2	-6	4
CC1=C(C(=O)Nc2ccccc2)C(c2ccc(C)cc2)N=C(Nc2nc3ccccc3o2)N1 (centres undefined)	-2	-3	-11	25	42*	3
SMILES	CAL PDZ FP-1	CAL PDZ FP-2	PKA-R1A activ	NTR1 agonist	dFosB act	PKA-R2B activ
COc1ccc(NC(=O)Nc2nnc(CC(=O)NCc3ccccc3)s2)cc1	0	0	2	7	0	-3
CCNC(=O)/C(C#N)=C/c1c(N2CCN(c3cccc(Cl)c3)CC2)nc2c(C)cccn2c1=O	-7	-1	-10	11	-4	-6
CC(=O)c1ccccc1NC(=O)COC(=O)CN1C(=O)C2CCCCC2C1=O (centres undefined)	-1	40*	-15	-2	1	-1
CCN(C(=O)c1ccc(NC(=O)Cc2ccccc2)cc1)c1ccccc1	-1	48*	-9	4	-14	-9
CCOc1ccccc1N(C(=O)c1snc(C(N)=O)c1N)C(C(=O)NCc1ccccc1)c1ccc(O)cc1 (centres undefined)	-1	-9	-6	1	-5	-2
Cn1cccc1-c1cc(C(=O)O)[nH]n1	0	41*	-5	-1	7	-9
CCOc1ccc(-c2nnn(CC(=O)NCc3ccc(OC)cc3)n2)cc1OCC	-2	1	2	2	29*	6
Cc1cc(=O)oc(C)c1C(=O)NCCc1ccc(F)cc1	nt	39*	-6	-2	4	-1
Cc1ccc(-c2nc3ccc([N+](=O)[O-])cc3[nH]2)cc1	-1	nt	-5	2	3	-6
Cc1ccc(/C=N/NC(=O)CSc2nnc(-c3ccccc3)n2-c2ccc(Cl)cc2)o1	-1	70*	2	6	-11	-3
CN(c1ccccc1)S(=O)(=O)c1ccc(NC(=S)NC(=O)c2ccccc2)cc1	-1	-1	-14	4	1	-5
Cc1ccc(S(=O)(=O)N2CCOCC2)cc1NCC(=O)Nc1ccc(OC(F)(F)F)cc1	0	4	6	0	5	-5
COC(=O)c1ccc(NC(=O)c2cccc(N3C(=O)C4C5C=CC(C6CC56)C4C3=O)c2)cc1 (centres undefined)	0	nt	-7	9	28*	-7
Cc1cccc(N2CCN(C(=O)c3cccc(S(=O)(=O)N4CCCCC4)c3)CC2)c1C	0	69*	-7	8	3	-7
CC(=O)c1cc(C(=O)N2CCc3c([nH]c4ccccc34)C2CC(C)C)[nH]n1 (centres undefined)	-1	77*	-2	2	-6	0
Cc1ccc(Nc2nc(NCCO)c3ccccc3n2)cc1C	-6	-6	-8	2	32*	-12
O=C(O)c1cc(-c2ccccc2)n[nH]1	-2	-7	-15	0	-9	-2
O=S(=O)(Cc1ccccc1)N=Nc1c(O)[nH]c2ccc(Br)cc12	0	82*	-12	1	-2	-4
COc1ccc(CC(=O)Nc2cccc(-c3ccc4nnc(C)n4n3)c2)cc1OC	-9	-7	1	3	73*	5
O=C(COC(=O)c1cccc(S(=O)(=O)N2CCCC2)c1)Nc1ccc(Cl)cc1	nt	nt	3	nt	nt	-2
